The source made the active and inactive calls. *1 amine or outer side, *2 acyl side, *3 side chain or, on linkers, in order; H or OH if unused. Where a SMILES comes first, the peptide text is derived from it. Bridges are numbered along the chain shown (N, C = ends). [ ]: non-standard residue; d: D form. The star is where a group is joined. pTerphenylCO(4''-OnC5H11) = CCCCCOc1ccc(-c2ccc(-c3ccc(C(=O)*)cc3)cc2)cc1; Orn(4R-OH,5R-OH) = O=C([C@H](C[C@@H](O)[C@@H](O)N[*:3])N[*:1])[*:2]; hTyr(3S-OH,4S-OH) = N[C@H](C(=O)O)[C@H](O)[C@@H](O)c1ccc(O)cc1; Pro(3S-OH,4S-Me) = C[C@H]1CN[C@H](C(=O)O)[C@H]1O; Hyp = O=C(O)[C@@H]1C[C@@H](O)CN1
How the values were obtained:
Candida dubliniensis [1] = assay: Antifungal activity against Candida dubliniensis SCSBB417709 after 24 hrs by EUCAST test; format: functional
Procedure, shortened: (§1)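 Yeasts were grown overnight at 30°C in NGY, then inoculated at 10^5 yeasts/ml initial concentration into MOPS-buffered RPMI 1640 with 2% glucose containing aqueous doubling dilutions of drug. Plates were held at 35°C for 24 h. MICs came from triplicate spectrophotometric dose-response data at 50% and 80% growth-reduction endpoints. Trailing meant a >100-fold gap between these endpoints; paradoxical meant regrowth ≥5% above the curve minimum.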

Candida dubliniensis [2] = assay: Antifungal activity against Candida dubliniensis FS after 24 hrs by CLSI M27-A test; format: functional
Procedure, shortened: (§2)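 Broth microdilution with echinocandins as aqueous doubling dilutions. Yeasts were grown overnight at 30°C in NGY and seeded at 10^3 yeasts/ml initial concentration in MOPS-buffered RPMI 1640, then incubated at 35°C for 24 h. The MIC was read visually as the lowest concentration giving a marked decrease in visible growth; paradoxical or trailing growth was noted.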

Candida albicans [3] = assay: Antifungal activity against Candida albicans SCS140136P after 24 hrs by CLSI M27-A test; format: functional
Procedure, shortened: (§3)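 CLSI M27-A broth microdilution with aqueous doubling dilutions of drug. Inoculum grown overnight at 30°C in NGY medium, then added to MOPS-buffered RPMI 1640 at an initial 10^3 yeasts/ml. Incubated 35°C for 24 h. MIC read visually as the lowest concentration giving a marked decrease in visible growth; paradoxical or trailing growth noted.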

Candida dubliniensis [4] = assay: Antifungal activity against Candida dubliniensis B71507 after 24 hrs by EUCAST test; format: functional; procedure, shortened: as §1
Candida dubliniensis [5] = assay: Antifungal activity against Candida dubliniensis SCS17154969-1 after 24 hrs by EUCAST test; format: functional; procedure, shortened: as §1
Candida dubliniensis [6] = assay: Antifungal activity against Candida dubliniensis 81/060 after 24 hrs by EUCAST test; format: functional
Procedure, shortened: (§4)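 EUCAST broth microdilution with aqueous doubling dilutions of drug. Inoculum grown overnight at 30°C in NGY, then added to MOPS-buffered RPMI 1640 with 2% glucose at an initial 10^5 yeasts/ml. Incubated 35°C for 24 h. MICs taken from triplicate spectrophotometric dose-response data as 50% and 80% growth-reduction endpoints.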

Candida albicans [7] = assay: Antifungal activity against Candida albicans NCPF6525 after 24 hrs by EUCAST test; format: functional; procedure, shortened: as §4
Candida albicans [8] = assay: Antifungal activity against Candida albicans SCS68858 after 24 hrs by EUCAST test; format: functional; procedure, shortened: as §4
Candida dubliniensis [9] = assay: Antifungal activity against Candida dubliniensis Leic875 after 24 hrs by CLSI M27-A test; format: functional; procedure, shortened: as §2
Candida albicans [10] = assay: Antifungal activity against Candida albicans SCS140136P after 24 hrs by EUCAST test; format: functional; procedure, shortened: as §4
Candida dubliniensis [11] = assay: Antifungal activity against Candida dubliniensis 90/033 after 24 hrs by CLSI M27-A test; format: functional; procedure, shortened: as §3
Candida dubliniensis [12] = assay: Antifungal activity against Candida dubliniensis ANSA 23a after 24 hrs by CLSI M27-A test; format: functional, organism-based; procedure, shortened: as §2
Candida albicans [13] = assay: Antifungal activity against Candida albicans JIMS101103 after 24 hrs by CLSI M27-A test; format: functional, organism-based; procedure, shortened: as §3
Candida albicans [14] = assay: Antifungal activity against Candida albicans JIMS132203 after 24 hrs by EUCAST test; format: functional; procedure, shortened: as §4
Candida dubliniensis [15] = assay: Antifungal activity against Candida dubliniensis KR after 24 hrs by CLSI M27-A test; format: functional; procedure, shortened: as §2
Candida albicans [16] = assay: Antifungal activity against Candida albicans T25 after 24 hrs by EUCAST test; format: functional; procedure, shortened: as §4
Candida dubliniensis [17] = assay: Antifungal activity against Candida dubliniensis ANSA 23a after 24 hrs by EUCAST test; format: functional; procedure, shortened: as §1
Candida dubliniensis [18] = assay: Antifungal activity against Candida dubliniensis J930936 after 24 hrs by CLSI M27-A test; format: functional; procedure, shortened: as §2
Candida albicans [19] = assay: Antifungal activity against Candida albicans SC5314 after 24 hrs by EUCAST test; format: functional; conditions: SC5314, 24 h; procedure, shortened: as §4
Candida dubliniensis [20] = assay: Antifungal activity against Candida dubliniensis SCSBB417709 after 24 hrs by CLSI M27-A test; format: functional; procedure, shortened: as §2
Pichia kudriavzevii [21] = assay: Antifungal activity against Candida krusei ATCC 6258 after 24 hrs by EUCAST test; format: functional; conditions: ATCC 6258, 24 h; procedure, shortened: as §1
Candida albicans [22] = assay: Antifungal activity against Candida albicans T26 after 24 hrs by CLSI M27-A test; format: functional; procedure, shortened: as §3
Candida dubliniensis [23] = assay: Antifungal activity against Candida dubliniensis SCS17154969-2 after 24 hrs by EUCAST test; format: functional; procedure, shortened: as §1
Candida albicans [24] = assay: Antifungal activity against Candida albicans SC5314 after 24 hrs by CLSI M27-A test; format: functional; conditions: SC5314, 24 h; procedure, shortened: as §3
Candida dubliniensis [25] = assay: Antifungal activity against Candida dubliniensis SCS59662 after 24 hrs by EUCAST test; format: functional; procedure, shortened: as §1
Candida dubliniensis [26] = assay: Antifungal activity against Candida dubliniensis Leic875 after 24 hrs by EUCAST test; format: functional; procedure, shortened: as §1
Candida dubliniensis [27] = assay: Antifungal activity against Candida dubliniensis SCS65875C after 24 hrs by CLSI M27-A test; format: functional; procedure, shortened: as §2
Candida albicans [28] = assay: Antifungal activity against Candida albicans JIMS101103 after 24 hrs by EUCAST test; format: functional; procedure, shortened: as §4
Candida dubliniensis [29] = assay: Antifungal activity against Candida dubliniensis SCS17154969-2 after 24 hrs by CLSI M27-A test; format: functional; procedure, shortened: as §2
Candida dubliniensis [30] = assay: Antifungal activity against Candida dubliniensis J931021 after 24 hrs by CLSI M27-A test; format: functional; procedure, shortened: as §2
Candida albicans [31] = assay: Antifungal activity against Candida albicans T28 after 24 hrs by CLSI M27-A test; format: functional; procedure, shortened: as §3
Candida dubliniensis [32] = assay: Antifungal activity against Candida dubliniensis 910Aa after 24 hrs by EUCAST test; format: functional; procedure, shortened: as §4
Candida dubliniensis [33] = assay: Antifungal activity against Candida dubliniensis IK after 24 hrs by CLSI M27-A test; format: functional; procedure, shortened: as §2
Candida albicans [34] = assay: Antifungal activity against Candida albicans NCPF6525 after 24 hrs by CLSI M27-A test; format: functional; procedure, shortened: as §3
Candida albicans [35] = assay: Antifungal activity against Candida albicans JIMS146204 after 24 hrs by CLSI M27-A test; format: functional; procedure, shortened: as §3
Pichia kudriavzevii [36] = assay: Antifungal activity against Candida krusei ATCC 6258 after 24 hrs by CLSI M27-A test; format: functional; conditions: ATCC 6258, 24 h
Procedure, shortened: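 Broth microdilution per CLSI M27-A. Drugs were prepared as aqueous doubling dilutions. Inoculum was grown overnight at 30°C in neopeptone-yeast extract-glucose medium, then added to MOPS-buffered RPMI 1640 at an initial 10^3 yeasts/ml. Plates were incubated at 35°C for 24 h. MIC was read visually as the lowest concentration giving a marked decrease in visible growth.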

Candida parapsilosis = assay: Antifungal activity against Candida parapsilosis ATCC 22019 after 24 hrs by CLSI M27-A test; format: functional; conditions: Lodderomyces parapsilosis, ATCC 22019, 24 h; procedure, shortened: as §2
Candida dubliniensis [37] = assay: Antifungal activity against Candida dubliniensis 81/060 after 24 hrs by CLSI M27-A test; format: functional, organism-based; procedure, shortened: as §3
Candida albicans [38] = assay: Antifungal activity against Candida albicans HK04M102095 after 24 hrs by EUCAST test; format: functional; procedure, shortened: as §4

CCCCCOc1ccc(-c2ccc(-c3ccc(C(=O)N[C@H]4C[C@@H](O)[C@@H](O)NC(=O)[C@@H]5[C@@H](O)[C@@H](C)CN5C(=O)[C@H]([C@@H](C)O)NC(=O)[C@H]([C@H](O)[C@@H](O)c5ccc(O)cc5)NC(=O)[C@@H]5C[C@@H](O)CN5C(=O)[C@H]([C@@H](C)O)NC4=O)cc3)cc2)cc1 [ANIDULAFUNGIN] ({pTerphenylCO(4''-OnC5H11)}-[Orn(4R-OH,5R-OH)]T[Hyp][hTyr(3S-OH,4S-OH)]T[Pro(3S-OH,4S-Me)]; lactam 1-C)
0.063 µg/mL: MIC50 (Pichia kudriavzevii [21]) | MIC50 (Candida dubliniensis [23])
0.5 µg/mL: MIC50 (Candida albicans [16]) | MIC50 (Candida parapsilosis)
0.25 µg/mL: MIC50 (Candida dubliniensis [4]) | MIC50 (Candida albicans [7])
0.13 µg/mL: MIC50 (Candida albicans [34]) | MIC50 (Pichia kudriavzevii [36])
≤ 0.032 µg/mL: MIC50 (Candida dubliniensis [1]) | MIC50 (Candida dubliniensis [2]) | MIC50 (Candida albicans [3]) | MIC50 (Candida dubliniensis [5]) | MIC50 (Candida dubliniensis [6]) | MIC50 (Candida albicans [8]) | MIC50 (Candida dubliniensis [9]) | MIC50 (Candida albicans [10]) | MIC50 (Candida dubliniensis [11]) | MIC50 (Candida albicans [14]) | MIC50 (Candida dubliniensis [15]) | MIC50 (Candida dubliniensis [17]) | MIC50 (Candida dubliniensis [18]) | MIC50 (Candida albicans [19]) | MIC50 (Candida dubliniensis [20]) | MIC50 (Candida albicans [24]) | MIC50 (Candida dubliniensis [25]) | MIC50 (Candida dubliniensis [26]) | MIC50 (Candida dubliniensis [27]) | MIC50 (Candida albicans [28]) | MIC50 (Candida dubliniensis [29]) | MIC50 (Candida dubliniensis [30]) | MIC50 (Candida albicans [31]) | MIC50 (Candida dubliniensis [32]) | MIC50 (Candida dubliniensis [33]) | MIC50 (Candida albicans [35]) | MIC50 (Candida albicans [38])
active: Activity (Candida dubliniensis [12]) | Activity (Candida albicans [13]) | Activity (Candida dubliniensis [37])
1 µg/mL: MIC50 (Candida albicans [22])
